Assay results from ChEMBL document CHEMBL1221342, “Synthesis and in vitro antitumor activity of new 4,5-dihydropyrazole derivatives” (Bioorg Med Chem, 2010).

What was measured:
Assay type in all cases: functional
CCRF-CEM = experiment: Growth inhibition of human CCRF-CEM cells after 48 hrs by SRB assay
Summary of the method: (§1)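 NCI 60-cell-line screen. Cells grown in RPMI1640 with 5% fetal calf serum and 2 mM L-glutamine, with inoculum density set by cell line. Preincubated 24 h, then given compound in DMSO at 10^-4 to 10^-8 M (five 10-fold steps) for 48 h continuous exposure. Growth measured by SRB protein assay. GI50, TGI and LC50 reported as –log molar.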

HL-60(TB) = experiment: Growth inhibition of human HL-60(TB) cells after 48 hrs by SRB assay; details: HL-60, 48 h
Summary of the method: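 NCI 60-cell-line screen: cells grown in RPMI1640 with 5% fetal calf serum and 2 mM L-glutamine, preincubated 24 h, then exposed to compound in DMSO at five concentrations (10^-4 to 10^-8 M) for 48 h continuous exposure. Growth estimated by sulforhodamine B protein assay; reported as pGI50 (-log molar concentration inhibiting net cell growth by 50%).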

[1] = Growth inhibition of human […] cells after 48 hrs by SRB assay; summary of the method: as §1
SR = experiment: Growth inhibition of human SR cells after 48 hrs by SRB assay; summary of the method: as §1
EKVX = experiment: Growth inhibition of human EKVX cells after 48 hrs by SRB assay; summary of the method: as §1
HOP-62 = experiment: Growth inhibition of human HOP62 cells after 48 hrs by SRB assay; details: HOP-62, 48 h; summary of the method: as §1
NCI-H460 = experiment: Growth inhibition of human NCI-H460 cells after 48 hrs by SRB assay; details: NCI-H460, 48 h; summary of the method: as §1
NCI-H522 = experiment: Growth inhibition of human NCI-H522 cells after 48 hrs by SRB assay; details: NCI-H522, 48 h; summary of the method: as §1
HCT-15 = experiment: Growth inhibition of human HCT15 cells after 48 hrs by SRB assay; details: HCT-15, 48 h; summary of the method: as §1
HT-29 = experiment: Growth inhibition of human HT-29 cells after 48 hrs by SRB assay; details: HT-29, 48 h; summary of the method: as §1
KM12 = experiment: Growth inhibition of human KM12 cells after 48 hrs by SRB assay; details: KM12, 48 h; summary of the method: as §1
SW-620 = experiment: Growth inhibition of human SW620 cells after 48 hrs by SRB assay; details: SW-620, 48 h; summary of the method: as §1
SF-268 = experiment: Growth inhibition of human SF268 cells after 48 hrs by SRB assay; details: SF-268, 48 h; summary of the method: as §1
SF-539 = experiment: Growth inhibition of human SF539 cells after 48 hrs by SRB assay; details: SF-539, 48 h; summary of the method: as §1
SNB-75 = experiment: Growth inhibition of human SNB75 cells after 48 hrs by SRB assay; details: SNB-75, 48 h; summary of the method: as §1
Malme-3M = experiment: Growth inhibition of human MALME-3M cells after 48 hrs by SRB assay; summary of the method: as §1
M14 = experiment: Growth inhibition of human M14 cells after 48 hrs by SRB assay; details: M14, 48 h; summary of the method: as §1
SK-MEL-2 = experiment: Growth inhibition of human SK-MEL-2 cells after 48 hrs by SRB assay; details: SK-MEL-2, 48 h; summary of the method: as §1
MDA-MB-435 = experiment: Growth inhibition of human MDA-MB-435 cells after 48 hrs by SRB assay; details: MDA-MB-435, 48 h; summary of the method: as §1
SK-MEL-28 = experiment: Growth inhibition of human SK-MEL-28 cells after 48 hrs by SRB assay; details: SK-MEL-28, 48 h; summary of the method: as §1
SK-MEL-5 = experiment: Growth inhibition of human SK-MEL-5 cells after 48 hrs by SRB assay; details: SK-MEL-5, 48 h; summary of the method: as §1
IGROV-1 = experiment: Growth inhibition of human IGROV1 cells after 48 hrs by SRB assay; details: IGROV-1, 48 h; summary of the method: as §1
OVCAR-3 = experiment: Growth inhibition of human OVCAR-3 cells after 48 hrs by SRB assay; details: OVCAR-3, 48 h; summary of the method: as §1
OVCAR-8 = experiment: Growth inhibition of human OVCAR8 cells after 48 hrs by SRB assay; details: OVCAR-8, 48 h; summary of the method: as §1
NCI/ADR-RES = experiment: Growth inhibition of human NCI/ADR-RES cells after 48 hrs by SRB assay; summary of the method: as §1
SK-OV-3 = experiment: Growth inhibition of human SKOV3 cells after 48 hrs by SRB assay; details: SK-OV-3, 48 h; summary of the method: as §1
786-0 = experiment: Growth inhibition of human 786-0 cells after 48 hrs by SRB assay; details: 786-0, 48 h; summary of the method: as §1
A498 = experiment: Growth inhibition of human A498 cells after 48 hrs by SRB assay; details: A498, 48 h; summary of the method: as §1
CAKI-1 = experiment: Growth inhibition of human Caki1 cells after 48 hrs by SRB assay; details: CAKI-1, 48 h; summary of the method: as §1
RXF 393 = experiment: Growth inhibition of human RXF393 cells after 48 hrs by SRB assay; details: RXF 393, 48 h; summary of the method: as §1
TK-10 = experiment: Growth inhibition of human TK10 cells after 48 hrs by SRB assay; details: TK-10, 48 h; summary of the method: as §1
UO-31 = experiment: Growth inhibition of human UO31 cells after 48 hrs by SRB assay; details: UO-31, 48 h; summary of the method: as §1
DU-145 = experiment: Growth inhibition of human DU145 cells after 48 hrs by SRB assay; details: DU-145, 48 h; summary of the method: as §1
[2] = Growth inhibition of human Hs 578T cells after 48 hrs by SRB assay; summary of the method: as §1
BT-549 = experiment: Growth inhibition of human BT549 cells after 48 hrs by SRB assay; details: BT-549, 48 h; summary of the method: as §1
T47D = experiment: Growth inhibition of human T47D cells after 48 hrs by SRB assay; summary of the method: as §1
MDA-MB-468 = experiment: Growth inhibition of human MDA-MB-468 cells after 48 hrs by SRB assay; details: MDA-MB-468, 48 h; summary of the method: as §1

Molecule COc1cc(C2CC(c3cccc(O)c3)=NN2C(C)=O)cc(OC)c1OC (configuration not stated) has a GI50 (CCRF-CEM) of 1 µM, a TGI (CCRF-CEM; read-out: pTGI (converted)) of 5.01 µM and a GI50 (HL-60(TB)) of 1.58 µM. For the same molecule, the TGI (HL-60(TB); read-out: pTGI (converted)) was 5.01 µM, the GI50 [1] was 1 µM and the TGI ([1]; read-out: pTGI (converted)) was 5.01 µM. For the same molecule, the GI50 (SR) was 0.1 µM, the TGI (SR; read-out: pTGI (converted)) was > 100 µM and the GI50 (EKVX) was 6.31 µM. The TGI (EKVX; read-out: pTGI (converted)) was > 100 µM, the GI50 (HOP-62) was 0.126 µM and the TGI (HOP-62; read-out: pTGI (converted)) was 2 µM. For the same molecule, the GI50 (NCI-H460) was 2 µM, the TGI (NCI-H460; read-out: pTGI (converted)) was 10 µM and the GI50 (NCI-H522) was 1.58 µM. For the same molecule, the TGI (NCI-H522; read-out: pTGI (converted)) was 39.8 µM, the GI50 (HCT-15) was 0.794 µM and the TGI (HCT-15; read-out: pTGI (converted)) was > 100 µM. The GI50 (HT-29) was 3.16 µM, the TGI (HT-29; read-out: pTGI (converted)) was > 100 µM and the GI50 (KM12) was 1 µM. The TGI (KM12; read-out: pTGI (converted)) was > 100 µM, the GI50 (SW-620) was 0.794 µM and the TGI (SW-620; read-out: pTGI (converted)) was > 100 µM. For the same molecule, the GI50 (SF-268) was 7.94 µM, the TGI (SF-268; read-out: pTGI (converted)) was > 100 µM and the GI50 (SF-539) was 2 µM. It also gave a TGI (SF-539; read-out: pTGI (converted)) of 6.31 µM, a GI50 (SNB-75) of 0.398 µM and a GI50 (Malme-3M) of 2.51 µM. The TGI (Malme-3M; read-out: pTGI (converted)) was > 100 µM, the GI50 (M14) was 0.794 µM and the TGI (M14; read-out: pTGI (converted)) was > 100 µM. For the same molecule, the GI50 (SK-MEL-2) was 6.31 µM, the TGI (SK-MEL-2; read-out: pTGI (converted)) was > 100 µM and the GI50 (MDA-MB-435) was 0.251 µM. The TGI (MDA-MB-435; read-out: pTGI (converted)) was 0.794 µM, the GI50 (SK-MEL-28) was 5.01 µM and the TGI (SK-MEL-28; read-out: pTGI (converted)) was > 100 µM. For the same molecule, the GI50 (SK-MEL-5) was 0.631 µM, the TGI (SK-MEL-5; read-out: pTGI (converted)) was 5.01 µM and the GI50 (IGROV-1) was 3.98 µM. For the same molecule, the TGI (IGROV-1; read-out: pTGI (converted)) was > 100 µM, the GI50 (OVCAR-3) was 1.26 µM and the TGI (OVCAR-3; read-out: pTGI (converted)) was 3.98 µM. For the same molecule, the GI50 (OVCAR-8) was 5.01 µM, the TGI (OVCAR-8; read-out: pTGI (converted)) was > 100 µM and the GI50 (NCI/ADR-RES) was 1.26 µM. For the same molecule, the TGI (NCI/ADR-RES; read-out: pTGI (converted)) was 3.98 µM, the GI50 (SK-OV-3) was 2.51 µM and the TGI (SK-OV-3; read-out: pTGI (converted)) was > 100 µM. It also gave a GI50 (786-0) of 1.26 µM, a TGI (786-0; read-out: pTGI (converted)) of 3.98 µM and a GI50 (A498) of 2.51 µM. For the same molecule, the TGI (A498; read-out: pTGI (converted)) was 10 µM, the GI50 (CAKI-1) was 2.51 µM and the TGI (CAKI-1; read-out: pTGI (converted)) was > 100 µM. The GI50 (RXF 393) was 3.98 µM, the TGI (RXF 393; read-out: pTGI (converted)) was > 100 µM and the GI50 (TK-10) was 7.94 µM. The TGI (TK-10; read-out: pTGI (converted)) was > 100 µM, the GI50 (UO-31) was 10 µM and the TGI (UO-31; read-out: pTGI (converted)) was > 100 µM. The GI50 (DU-145) was 3.16 µM, the GI50 [2] was 0.794 µM and the TGI ([2]; read-out: pTGI (converted)) was 7.94 µM. The GI50 (BT-549) was 5.01 µM, the TGI (BT-549; read-out: pTGI (converted)) was > 100 µM and the GI50 (T47D) was 3.16 µM. The TGI (T47D; read-out: pTGI (converted)) was > 100 µM, the GI50 (MDA-MB-468) was 0.501 µM and the TGI (MDA-MB-468; read-out: pTGI (converted)) was 10 µM.
